Measurements as given in ChEMBL document CHEMBL5058577, “EUbOPEN Chemogenomics Library 2 (Multiplex)” (2022).

System: Fibroblast
Test: Multiplex assay against human fibroblast
Assay type: toxicity, cell-based
Procedure, shortened: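 Tubulin, mitochondrial-mass and membrane-permeability phenotypes are per cents of healthy-nucleus cells. Cells were gated by CellPathfinder machine learning into Hoechst high-intensity objects or normal cells, normal cells into healthy, pyknosed or fragmented nuclei, and pyknosed cells into mitotic or apoptotic. Before that, live cells stained at seeding with Hoechst33342, BioTracker Green Microtubule Cytoskeleton Dye, MitoTracker Red and Annexin V Alexa Fluor 680 were imaged on a CQ1 microscope at 37°C and 5% CO2 after compound addition.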

[1] = 12 h, 1 µM, compound concentration 1 uM, replicate 1
[2] = 12 h, 1 µM, compound concentration 1 uM, replicate 2
[3] = 12 h, 10 µM, compound concentration 10 uM, replicate 1
[4] = 12 h, 10 µM, compound concentration 10 uM, replicate 2
[5] = 24 h, 1 µM, compound concentration 1 uM, replicate 1
[6] = 24 h, 1 µM, compound concentration 1 uM, replicate 2
[7] = 24 h, 10 µM, compound concentration 10 uM, replicate 1
[8] = 24 h, 10 µM, compound concentration 10 uM, replicate 2
[9] = 48 h, 1 µM, compound concentration 1 uM, replicate 1
[10] = 48 h, 1 µM, compound concentration 1 uM, replicate 2
[11] = 48 h, 10 µM, compound concentration 10 uM, replicate 1
[12] = 48 h, 10 µM, compound concentration 10 uM, replicate 2

In the case of c1cc(OCCCN2CCCCC2)ccc1CN1CCCCC1 [JNJ-5207852], the “Population Apoptotic (%)” value [1] is reported as 37%, the “Population Fragmented Nuclei (%)” value [1] is reported as 15% and the “Population Healthy Nuclei (%)” value [1] is reported as 64%. The “Population Hoechst High Intensity Objects (%)” value [1] was 1%, the “Population Membrane Permeable-Phenotype (%)” value [1] was 0% and the “Population Mitochondria Different-Phenotype (%)” value [1] was 2%. For the same molecule, the “Population Mitotic Cells (%)” value [1] was 62%, the “Population Normal (%)” value [1] was 98% and the “Population Pyknosed Nuclei (%)” value [1] was 20%. For the same molecule, the “Population Tubulin-Different-Phenotype (%)” value [1] was 26%, the “Total Cell Count” value [1] was 181 and the “Population Apoptotic (%)” value [2] was 26%. For the same molecule, the “Population Fragmented Nuclei (%)” value [2] was 24%, the “Population Healthy Nuclei (%)” value [2] was 51% and the “Population Hoechst High Intensity Objects (%)” value [2] was 7%. For the same molecule, the “Population Membrane Permeable-Phenotype (%)” value [2] was 8%, the “Population Mitochondria Different-Phenotype (%)” value [2] was 5% and the “Population Mitotic Cells (%)” value [2] was 73%. For the same molecule, the “Population Normal (%)” value [2] was 92%, the “Population Pyknosed Nuclei (%)” value [2] was 23% and the “Population Tubulin-Different-Phenotype (%)” value [2] was 49%. For the same molecule, the “Total Cell Count” value [2] was 153, the “Population Apoptotic (%)” value [3] was 50% and the “Population Fragmented Nuclei (%)” value [3] was 22%. For the same molecule, the “Population Healthy Nuclei (%)” value [3] was 68%, the “Population Hoechst High Intensity Objects (%)” value [3] was 1% and the “Population Membrane Permeable-Phenotype (%)” value [3] was 0%. For the same molecule, the “Population Mitochondria Different-Phenotype (%)” value [3] was 6%, the “Population Mitotic Cells (%)” value [3] was 50% and the “Population Normal (%)” value [3] was 98%. The “Population Pyknosed Nuclei (%)” value [3] was 9%, the “Population Tubulin-Different-Phenotype (%)” value [3] was 35% and the “Total Cell Count” value [3] was 193. For the same molecule, the “Population Apoptotic (%)” value [4] was 43%, the “Population Fragmented Nuclei (%)” value [4] was 36% and the “Population Healthy Nuclei (%)” value [4] was 42%. For the same molecule, the “Population Membrane Permeable-Phenotype (%)” value [4] was 12%, the “Population Mitochondria Different-Phenotype (%)” value [4] was 10% and the “Population Mitotic Cells (%)” value [4] was 56%. The “Population Pyknosed Nuclei (%)” value [4] was 20%, the “Population Tubulin-Different-Phenotype (%)” value [4] was 60% and the “Total Cell Count” value [4] was 114. The “Population Apoptotic (%)” value [5] was 38%, the “Population Fragmented Nuclei (%)” value [5] was 18% and the “Population Healthy Nuclei (%)” value [5] was 66%. For the same molecule, the “Population Hoechst High Intensity Objects (%)” value [5] was 2%, the “Population Membrane Permeable-Phenotype (%)” value [5] was 0% and the “Population Mitochondria Different-Phenotype (%)” value [5] was 2%. The “Population Mitotic Cells (%)” value [5] was 61%, the “Population Normal (%)” value [5] was 97% and the “Population Pyknosed Nuclei (%)” value [5] was 15%. The “Population Tubulin-Different-Phenotype (%)” value [5] was 23%, the “Total Cell Count” value [5] was 176 and the “Population Apoptotic (%)” value [6] was 33%. For the same molecule, the “Population Fragmented Nuclei (%)” value [6] was 28%, the “Population Healthy Nuclei (%)” value [6] was 51% and the “Population Hoechst High Intensity Objects (%)” value [6] was 5%. For the same molecule, the “Population Membrane Permeable-Phenotype (%)” value [6] was 5%, the “Population Mitochondria Different-Phenotype (%)” value [6] was 6% and the “Population Mitotic Cells (%)” value [6] was 66%. The “Population Normal (%)” value [6] was 95%, the “Population Pyknosed Nuclei (%)” value [6] was 19% and the “Population Tubulin-Different-Phenotype (%)” value [6] was 55%. For the same molecule, the “Total Cell Count” value [6] was 160, the “Population Apoptotic (%)” value [7] was 60% and the “Population Fragmented Nuclei (%)” value [7] was 24%. For the same molecule, the “Population Healthy Nuclei (%)” value [7] was 65%, the “Population Hoechst High Intensity Objects (%)” value [7] was 1% and the “Population Membrane Permeable-Phenotype (%)” value [7] was 0%. For the same molecule, the “Population Mitochondria Different-Phenotype (%)” value [7] was 6%, the “Population Mitotic Cells (%)” value [7] was 40% and the “Population Normal (%)” value [7] was 99%. For the same molecule, the “Population Pyknosed Nuclei (%)” value [7] was 10%, the “Population Tubulin-Different-Phenotype (%)” value [7] was 34% and the “Total Cell Count” value [7] was 201. The “Population Apoptotic (%)” value [8] was 41%, the “Population Fragmented Nuclei (%)” value [8] was 45% and the “Population Healthy Nuclei (%)” value [8] was 38%. The “Population Hoechst High Intensity Objects (%)” value [8] was 5%, the “Population Membrane Permeable-Phenotype (%)” value [8] was 4% and the “Population Mitochondria Different-Phenotype (%)” value [8] was 13%. For the same molecule, the “Population Mitotic Cells (%)” value [8] was 58%, the “Population Normal (%)” value [8] was 94% and the “Population Pyknosed Nuclei (%)” value [8] was 15%. The “Population Tubulin-Different-Phenotype (%)” value [8] was 67%, the “Total Cell Count” value [8] was 118 and the “Population Apoptotic (%)” value [9] was 70%. For the same molecule, the “Population Fragmented Nuclei (%)” value [9] was 18%, the “Population Healthy Nuclei (%)” value [9] was 63% and the “Population Hoechst High Intensity Objects (%)” value [9] was 2%. For the same molecule, the “Population Membrane Permeable-Phenotype (%)” value [9] was 0%, the “Population Mitochondria Different-Phenotype (%)” value [9] was 2% and the “Population Mitotic Cells (%)” value [9] was 29%. The “Population Normal (%)” value [9] was 97%, the “Population Pyknosed Nuclei (%)” value [9] was 17% and the “Population Tubulin-Different-Phenotype (%)” value [9] was 23%. The “Total Cell Count” value [9] was 184, the “Population Apoptotic (%)” value [10] was 44% and the “Population Fragmented Nuclei (%)” value [10] was 32%. For the same molecule, the “Population Healthy Nuclei (%)” value [10] was 48%, the “Population Hoechst High Intensity Objects (%)” value [10] was 4% and the “Population Membrane Permeable-Phenotype (%)” value [10] was 5%. The “Population Mitotic Cells (%)” value [10] was 55%, the “Population Normal (%)” value [10] was 95% and the “Population Pyknosed Nuclei (%)” value [10] was 18%. For the same molecule, the “Population Tubulin-Different-Phenotype (%)” value [10] was 50%, the “Total Cell Count” value [10] was 160 and the “Population Apoptotic (%)” value [11] was 55%. For the same molecule, the “Population Fragmented Nuclei (%)” value [11] was 19%, the “Population Healthy Nuclei (%)” value [11] was 70% and the “Population Hoechst High Intensity Objects (%)” value [11] was 2%. The “Population Membrane Permeable-Phenotype (%)” value [11] was 0%, the “Population Mitochondria Different-Phenotype (%)” value [11] was 2% and the “Population Mitotic Cells (%)” value [11] was 44%. For the same molecule, the “Population Normal (%)” value [11] was 97%, the “Population Pyknosed Nuclei (%)” value [11] was 9% and the “Population Tubulin-Different-Phenotype (%)” value [11] was 34%. The “Total Cell Count” value [11] was 189, the “Population Apoptotic (%)” value [12] was 30% and the “Population Fragmented Nuclei (%)” value [12] was 48%. The “Population Healthy Nuclei (%)” value [12] was 41%, the “Population Hoechst High Intensity Objects (%)” value [12] was 3% and the “Population Membrane Permeable-Phenotype (%)” value [12] was 5%. The “Population Mitochondria Different-Phenotype (%)” value [12] was 11%, the “Population Mitotic Cells (%)” value [12] was 69% and the “Population Normal (%)” value [12] was 96%. The “Population Pyknosed Nuclei (%)” value [12] was 10%, the “Population Tubulin-Different-Phenotype (%)” value [12] was 66% and the “Total Cell Count” value [12] was 132.
